High-throughput results (PubChem BioAssay)
An excerpt weighted towards active compounds, which were near 2.9% of everything screened.
SENP8 block-1 – blocks the human protease SENP8; Q96LD8; purified SENP8, Z-RLRGG-aminoluciferin cleavage, luminescence; inhibition, % at 10 µM; 330,000 tested, 1.2% active; in the data active means inhibition above about 50%
SENP8 block-2 – blocks human SENP8 cleavage of Nedd8 substrate; Q96LD8; recombinant SENP8, Nedd8 substrate fluorescence; inhibition, % at 20 µM; 360,000 tested, 0.64% active; AID 602440; in the data active means inhibition mostly above about 40%, no sharp cut-off; inactive means mostly below about 27%
SENP6 inh – blocks the human protease SENP6; Q9GZR1; Recombinant SENP6 catalytic domain, aminoluciferin luminescence; inhibition, % at 10 µM; 330,000 tested, 1.8% active; AID 2599;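 active means inhibition above about 50% at the single tested dose, limit read from the data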;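 further: plate controls were DMSO wells with enzyme for no effect and DMSO wells lacking enzyme for full effect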
Target sequence (Q9GZR1 628-1112 limits assumed): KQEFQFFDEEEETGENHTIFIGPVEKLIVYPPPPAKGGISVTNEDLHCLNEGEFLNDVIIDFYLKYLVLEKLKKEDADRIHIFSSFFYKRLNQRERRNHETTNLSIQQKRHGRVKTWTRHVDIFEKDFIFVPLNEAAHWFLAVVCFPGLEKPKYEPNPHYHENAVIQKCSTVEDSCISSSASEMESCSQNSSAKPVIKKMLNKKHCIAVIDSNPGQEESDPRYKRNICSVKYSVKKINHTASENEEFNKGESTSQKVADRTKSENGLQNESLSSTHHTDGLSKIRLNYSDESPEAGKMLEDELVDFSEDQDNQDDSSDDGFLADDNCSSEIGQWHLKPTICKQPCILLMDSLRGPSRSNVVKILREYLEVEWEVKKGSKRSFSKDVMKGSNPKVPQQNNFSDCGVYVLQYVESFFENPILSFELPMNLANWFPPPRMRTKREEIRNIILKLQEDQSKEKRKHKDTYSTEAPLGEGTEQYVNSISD
SENP7 block – inhibitors of human SENP7 protease | Q9BQF6 | recombinant SENP7, Z-RLRGG-aminoluciferin luminescence, 40 min | inhibition, % at 5 µM | 330,000 tested, 1.5% active | AID 434973;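 active means inhibition above about 50% at the single test dose, limit read from the data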;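 further: plate controls were DMSO with enzyme for no effect and no enzyme buffer wells for full effect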
SENP1 inh – blocks the human SENP1 SUMO protease catalytic domain; 360,000 tested, 0.21% active; Q9P0U3; inhibition, % at 10 µM; AID 624204; recombinant SENP1 catalytic domain, CyPet-SUMO1-YPet FRET cleavage;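 active means inhibition at least 30% at 10 µM, raw YFP signal under a set limit, fluorescence ratio 0.5 to 1.5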;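 further: 0% = enzyme with DMSO and 100% = no enzyme wells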
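Test system: human SENP1 catalytic domain; medium: Tris pH 8 buffer plus EDTA, NaCl, BME, BSA, NP40, catalase; incubation: 50 min reaction at room temperature; technique: FRET, CFP and YFP emission; controls: no-enzyme low control and enzyme-plus-DMSO high control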
HSP90 inh – blocks HSP90-mediated luciferase refolding in reticulocyte lysate; Rabbit reticulocyte lysate, luciferase refolding luminescence, 3 h; 290,000 tested, 0.91% active; inhibition, % at 5.6 µM;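 active means inhibition above the screen-wide mean plus 3 SD, computed separately per campaign, cut at about 16% in these data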;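 further: 0% = DMSO wells and 100% = 60 µM geldanamycin wells; inhibitors lower the luminescence because luciferase stays unfolded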
SENP8 conf – confirmation of human SENP8 protease inhibitors; shares compounds with SENP7 block; AID 488912; 6,200 tested, 40% active; inhibition, % at 12.5 µM; Recombinant SENP8, Z-RLRGG-aminoluciferin luminescence, 60 min;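 active means mean inhibition across replicates above about 50%, limit read from the data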
SENP6 conf – confirmation of human SENP6 protease inhibitors | recombinant SENP6, Z-RLRGG-aminoluciferin luminescence | inhibition, % at 12.5 µM | shares compounds with SENP7 block | 6,200 tested, 58% active
SENP7 conf – confirmation of human SENP7 protease inhibitors | shares compounds with SENP7 block | recombinant SENP7, Z-RLRGG-aminoluciferin luminescence, 40 min | inhibition, % at 12.5 µM | 6,200 tested, 69% active | AID 488917
Casp3 select – caspase-3 inhibition (SENP selectivity assay); shares compounds with SENP7 block; 6,200 tested, 60% active; inhibition, % at 12.5 µM; purified caspase-3, Z-DEVD-aminoluciferin luminescence, 60 min;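 active means mean inhibition above about 50%, limit read from the data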;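 further: plate controls were enzyme with DMSO for no effect and wells without caspase-3 for full effect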
SENP luc ctr – counter-screen for SENP inhibitors: luminescence interference; shares compounds with SENP7 block; Pre-incubated SENP8/Z-RLRGG-aminoluciferin, luciferase luminescence interference; inhibition, % at 12.5 µM; 6,200 tested, 39% active; AID 488919;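 active means mean inhibition above about 50% when retested at one dose, limit read from the data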;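 further: plate controls were DMSO wells with completed reaction for no effect and substrate without enzyme for full effect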
Active calls of the source: *; i = inactive; . = not tested or not shown.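 How the source made its calls, unless noted: active means mean inhibition above about 50% in the one-dose retest (limit read from the data); inactive means the rest.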

SMILES	SENP8 block-1	SENP8 block-2	SENP6 inh	SENP7 block	SENP1 inh	HSP90 inh	SENP8 conf	SENP6 conf	SENP7 conf	Casp3 select	SENP luc ctr
N/C(=N\OC(=O)c1cccc(Br)c1)c1ccncc1	5	-9	-12	21	2	1	.	.	.	.	.
CCc1ccc(C2=NN(S(C)(=O)=O)C(c3cccs3)C2)cc1 (stereo not drawn)	83*	-51	96*	92*	-54	2	90*	90*	99*	90*	86*
O=C1NCCN(CC2CCN(CCc3ccccc3)CC2)C1=O	.	-2	.	.	-2	.	.	.	.	.	.
COc1cccc(C(=O)Nc2ccc(C(F)(F)F)n(C)c2=O)c1	65*	-22	45	80*	0	6	9	50	82*	70*	21
CC(=O)Nc1cc(-c2ccc(F)cc2)cn2c(-c3ccc(S(C)(=O)=O)cc3)cnc12	.	-468	.	.	-12	.	.	.	.	.	.
OC(CC#CCN1CCCC1)(c1ccccc1)c1ccccc1	4	22	-3	2	0	-2	.	.	.	.	.
O=C(NCc1cccnc1)c1ccc(-c2cccc(Cl)c2Cl)o1	2	-5	8	91*	-11	-4	-29	-16	-6	-4	-7
CCCCC[n+]1ccn(-c2nc3ccccc3nc2[N-]S(=O)(=O)c2ccc(C)cc2)c1	1	-483	0	1	-21	4	.	.	.	.	.
COc1ccc(C(C#N)N2N=C(C)CC2c2ccccc2)cc1OC (stereo not drawn)	2	22	15	3	1	0	.	.	.	.	.
COc1cc(S(=O)(=O)Nc2cccc(C)c2)ccc1N=Cc1c(C)[nH]n(-c2ccccc2)c1=O	7	.	0	2	.	-2	.	.	.	.	.
CCOC(=O)c1cnc2c(N=Nc3ccccc3)c(N)nn2c1N	11	25	32	70*	1	3	-8	-7	5	9	-4
CCOC(=O)N1CCN(S(=O)(=O)N2CCCC(C(=O)NCc3cc(OC)ccc3OC)C2)CC1 (stereo not drawn)	.	10	.	.	2	.	.	.	.	.	.
COc1cccc2oc3ccc(C#Cc4ccccn4)cc3c(=O)c12	94*	i	100*	100*	-6	17*	73*	90*	100*	91*	75*
COc1cccc(-c2nn(C)c3sc(C(=O)N4CCN(c5ccccn5)CC4)cc23)c1	-7	-6	-28	5	1	3	.	.	.	.	.
CCCCn1c(N)c(N(CC(C)C)C(=O)c2cc(-c3ccc(F)cc3)nc3ccccc23)c(=O)[nH]c1=O	-6	-51	-6	-3	-18	.	.	.	.	.	.
O=C1C=C(c2ccc(Oc3ccccc3)cc2)C[C@@H](c2ccc3c(c2)OCO3)C1	2	18	0	6	0	.	.	.	.	.	.
CCCC(=O)Nc1ccc(C#Cc2ccccc2)cc1	6	11	45	51*	-4	-4	2	13	19	13	2
Cc1ccc(/C=N/c2sc3c(c2C#N)CCC3)s1	23	6	78*	84*	-16	-2	14	13	16	15	13
Cc1ccc(NC(=S)Nc2cccc3cnccc23)cc1C	54*	-212	65*	15	-9	5	12	20	8	0	-1
COc1ccc(NC(C)C(=O)N/N=C/c2ccccc2OCc2ccc(Br)cc2)cc1 (stereo not drawn)	9	28	16	5	0	-8	.	.	.	.	.
Brc1c(-c2ccccc2)nc2n1Cc1ccccc1-2	51*	18	75*	47	0	-1	6	65*	72*	42	16
CC(C)NC1=C(Cl)C(=O)c2ccccc2C1=O	34	52*	56*	-7	-2	10	15	45	14	26	5
COC(=O)N/N=C/c1cc(N=Nc2ccccc2)ccc1O	7	24	20	3	2	-3	.	.	.	.	.
c1ccc(-c2ccc(-c3nc(-c4ccncc4)no3)cc2)cc1	83*	-9	91*	23	-1	-8	42	37	27	72*	6
Cn1c(-c2ccc(Br)o2)nc2cc(Br)ccc21	85*	-33	95*	83*	-35	5	8	90*	91*	89*	38
SMILES	SENP8 block-1	SENP8 block-2	SENP6 inh	SENP7 block	SENP1 inh	HSP90 inh	SENP8 conf	SENP6 conf	SENP7 conf	Casp3 select	SENP luc ctr
O=C(Nc1nc2c(Cl)cccc2s1)c1ccc([N+](=O)[O-])o1	43	5	59*	7	3	0	35	42	77*	26	46
NC(=O)c1ccc(F)cc1	-4	6	-27	-8	2	-4	.	.	.	.	.
O=c1[nH]c(N/N=C\c2ccc(F)cc2)nc2ccccc12	0	-293	-23	-8	-142	-2	.	.	.	.	.
N#CC1=C(N)Oc2c(oc(CO)cc2=O)C1c1ccsc1 (stereo not drawn)	-4	-24	9	-2	-45	-3	.	.	.	.	.
Cc1ccc(C(=O)c2coc3ccc(OCC(=O)O)cc23)cc1	33	19	66*	29	0	1	47	43	77*	78*	66*
O=C(NCC(O)c1nc2ccccc2[nH]1)c1cc2ccccc2[nH]1 (stereo not drawn)	.	-10	.	.	0	.	.	.	.	.	.
COc1ccc(/C=C(\C#N)C(=O)c2cccn2C)cc1	69*	18	79*	78*	-3	-1	87*	87*	94*	72*	82*
C=CCNC1=C(Cl)C(=O)c2ccccc2C1=O	21	72*	59*	17	-4	4	20	50*	19	31	9
Cc1csc(NC(=O)CSc2nc(=O)[nH]c3c2CCCC3)n1	-6	3	-13	-1	2	-7	.	.	.	.	.
O=C(O)Cc1ccc2sc(-c3ccccc3)nc2c1	93*	-2	99*	91*	1	0	96*	97*	101*	97*	96*
O=[N+]([O-])c1ccc(COn2nnc3ccccc32)cc1	-13	14	15	-1	0	-3	.	.	.	.	.
COCCNC(=O)c1noc2c1CCc1cc(OC)ccc1-2	-3	9	17	11	1	3	.	.	.	.	.
